According to ChEMBL document CHEMBL3272064, “Mode of action and quantitative structure-activity correlations of tuberculostatic drugs of the isonicotinic acid hydrazide type” (J Med Chem, 1976):
Values after ≈ are worked out from the molar mass of the structure shown.

Key:
[1] = Dissociation constant, pKa of the compound
[2] = Retardation factor, Rm of the compound in acetone-water-silica gel layer; type: physicochemical; conditions: buffer
How it was run: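 Reversed-phase partition chromatography. The mobile phase was acetone–water; the stationary phase was a silica gel layer impregnated with a paraffin solution in n-hexane.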

[3] = system: Mycobacterium tuberculosis; assay: Antibacterial activity against Mycobacterium tuberculosis H37Rv assessed as growth inhibition by two-fold serial dilution method; type: functional; conditions: for MIC: Mycobacterium tuberculosis, H37Rv
[4] = system: Mycobacterium tuberculosis; assay: Antibacterial activity against Mycobacterium tuberculosis assessed as growth inhibition; type: functional
How it was run: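 Liquid-culture serial dilution against M. tuberculosis H37Rv, with √2 dilution steps. The test medium had 0.7% protein content. MIC (μM) was taken as the average of at least two determinations. Isoniazid served as the standard in every experiment. Activity was expressed as 1/MIC.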

[5] = Dissociation constant, pKa of the compound at 25 degC by spectrophotometric analysis; type: physicochemical
How it was run: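 Determined spectrophotometrically at 25 °C (±1). For the approximate value of the nitro-substituted pyridine, the Hammett acidity function (H0) was used.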

[6] = system: Mycobacterium tuberculosis; assay: Antibacterial activity against Mycobacterium tuberculosis using acidic culture media at pH 5.9 assessed as growth inhibition; type: functional
[7] = system: Mycobacterium tuberculosis; assay: Antibacterial activity against Mycobacterium tuberculosis assessed as growth inhibition at pH 7; type: functional
[8] = system: Mycobacterium tuberculosis; assay: Antibacterial activity against Mycobacterium tuberculosis assessed as growth inhibition in presence of 16 uM nicotinic acid hydrazide; type: functional
[9] = 1-octanol-phosphate buffer partition coefficient, log P of the compound at pH 7.4; type: physicochemical
[10] = system: Mycobacterium tuberculosis; assay: microbe, parasite or virus in culture

Compound	pKa [1]	Rm [2]	log(1/MIC) [3]	other results
COc1ccccn1	3.06	–	–	–
NNC(=O)c1ccnc([N+](=O)[O-])c1	–	0.577	-2.569	–
C=Cc1ccccn1	4.98	–	–	–
NNC(=O)c1cccnc1 [NICOTINIC ACID HYDRAZIDE]	–	–	–	MIC [4]: 1900 µM (≈ 261 µg/mL)
Cc1cc(C(=O)NN)ccn1	–	0.697	-0.716	–
CCOc1ccccn1	–	–	–	pKa [5]: 3.47
NNC(=O)c1ccnc(I)c1	–	0.931	-2.404	–
COc1cc(C(=O)NN)ccn1	–	0.783	-2.185	–
c1ccc(Cc2ccccn2)cc1	5.13	–	–	–
NNC(=O)c1ccnc(F)c1	–	0.42	-2.415	MIC [3]: 260 µM (≈ 40.3 µg/mL)
C=Cc1cc(C(=O)NN)ccn1	–	1.02	-1.544	–
CCc1cc(C(=O)NN)ccn1	–	0.862	-1.324	–
NNC(=O)c1ccnc(Cl)c1	–	0.63	-2.593	–
CCc1ccccn1	5.97	–	–	–
CCCc1cc(C(=O)NN)ccn1	–	1.168	-1.742	–
NNC(=O)c1ccnc(Cc2ccccc2)c1	–	1.365	-1.585	–
Brc1ccccn1	0.9	–	–	–

Compound	pKa [1]	Rm [2]	log(1/MIC) [3]	other results
Fc1ccccn1	0.44	–	–	–
NNC(=O)c1ccnc(N)c1	–	0.32	-1.161	–
CC(=O)NCc1ccccn1	–	–	–	pKa [5]: 4.23
CC(=O)Nc1ccccn1	4.09	–	–	–
CCN(CC)c1cc(C(=O)NN)ccn1	–	1.383	-2.856	–
NNC(=O)c1ccnc(Br)c1	–	0.866	-2.79	MIC [3]: 616 µM (≈ 133 µg/mL)
Nc1ccccn1 [2-AMINOPYRIDINE]	6.71	–	–	–
CCN(CC)c1ccccn1	–	–	–	pKa [5]: 7.32
CC(C)Cc1cc(C(=O)NN)ccn1	–	1.366	-2.653	MIC [3]: 450 µM (≈ 87 µg/mL)
O=C(O)c1ccncc1 [ISONICOTINIC ACID]	4.84	–	–	MIC [6]: 128 µM (≈ 15.8 µg/mL); MIC [7]: > 4000 µM
NNC(=O)c1ccncc1 [ISONIAZID]	–	0.372	-0.041	MIC [4]: 1 µM (≈ 0.137 µg/mL); MIC [8]: 1900 µM; MIC [3]: 1.1 µM (≈ 0.151 µg/mL); logD [9]: -1.14; MIC [10]: 0.5 µM (≈ 0.0686 µg/mL)
CC(=O)NCc1cc(C(=O)NN)ccn1	–	0.34	-2.386	–
CCOc1cc(C(=O)NN)ccn1	–	0.954	-2.655	–
CCCc1ccccn1	5.97	–	–	–
CC(=O)Nc1cc(C(=O)NN)ccn1	–	0.266	-3.332	–
NNC(=O)c1ccnc(-c2ccccc2)c1	–	1.643	-1.699	–
